Consider 33 molecules from ChEMBL document CHEMBL1128737, “Inhibition of herpes simplex virus type 1 helicase-primase by (dichloroanilino)purines and -pyrimidines” (J Med Chem, 1995).

The test system of experiment [1] is HeLa. The experiment can be described thus: Inhibition of [3H]thymidine incorporation into the DNA of uninfected HeLa cells. The note with it: Homo sapiens. It is filed as functional, cell-based. Put shortly: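 Uninfected HeLa cells (3 × 10^6/well) in DMEM/10% FCS grown 24 h, then given serial compound dilutions or DMSO in duplicate for a further 24 h at 37 °C. [3H]thymidine (1 μCi/mL) added for 3 h, followed by NaOH lysis, 5% TCA precipitation, filter collection and scintillation counting.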
A general note: Dividing cells build labelled thymidine or BrdU into new DNA.

Experiment [2] addresses T1, DNA helicase/primase complex protein (Herpes simplex virus (type 1 / strain 17)) (UniProt P10236).
T1 sequence (whole entry): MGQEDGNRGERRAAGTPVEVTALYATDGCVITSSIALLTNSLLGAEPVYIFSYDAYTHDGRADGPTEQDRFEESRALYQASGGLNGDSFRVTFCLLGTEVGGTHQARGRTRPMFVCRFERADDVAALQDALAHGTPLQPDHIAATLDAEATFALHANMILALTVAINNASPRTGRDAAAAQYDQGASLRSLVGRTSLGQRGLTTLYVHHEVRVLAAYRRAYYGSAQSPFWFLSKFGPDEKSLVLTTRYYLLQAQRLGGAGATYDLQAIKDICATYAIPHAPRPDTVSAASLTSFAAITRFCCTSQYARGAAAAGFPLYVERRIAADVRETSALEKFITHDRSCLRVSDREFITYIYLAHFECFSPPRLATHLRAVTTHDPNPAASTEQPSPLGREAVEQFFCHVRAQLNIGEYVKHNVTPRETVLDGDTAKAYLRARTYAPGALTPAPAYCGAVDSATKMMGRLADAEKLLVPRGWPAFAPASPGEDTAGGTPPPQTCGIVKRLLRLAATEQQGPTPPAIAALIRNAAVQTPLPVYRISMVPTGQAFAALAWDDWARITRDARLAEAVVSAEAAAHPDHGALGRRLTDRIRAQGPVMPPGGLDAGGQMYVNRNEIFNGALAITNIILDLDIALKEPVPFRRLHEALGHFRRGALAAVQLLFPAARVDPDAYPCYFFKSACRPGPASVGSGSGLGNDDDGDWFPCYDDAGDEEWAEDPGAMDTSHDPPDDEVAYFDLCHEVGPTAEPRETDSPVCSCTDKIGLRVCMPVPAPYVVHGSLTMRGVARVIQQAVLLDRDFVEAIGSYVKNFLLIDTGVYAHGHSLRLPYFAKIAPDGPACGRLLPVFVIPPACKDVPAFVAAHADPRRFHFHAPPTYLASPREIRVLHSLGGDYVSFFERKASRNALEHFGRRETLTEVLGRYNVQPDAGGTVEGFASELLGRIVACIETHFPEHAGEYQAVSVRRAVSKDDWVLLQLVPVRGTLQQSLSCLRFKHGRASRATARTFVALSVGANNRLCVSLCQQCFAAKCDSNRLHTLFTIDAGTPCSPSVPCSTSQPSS
As to the kind of experiment: (§1) Inhibition against the primase activity of HSV-1 helicase-primase at a concentration 200 micro/mL. The conditions noted are these: Human alphaherpesvirus 1. It is filed as functional.

The test system of experiment [3] is HeLa. The experiment can be described thus: Inhibition of HSV-1 DNA synthesis in virus-infected HeLa cells. The note with it: Homo sapiens. Format: functional, cell-based. In a few lines:
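HeLa cells (2 × 10^4/well) grown 24 h at 37 °C, infected with HSV1 KOS, adsorbed 90 min. Serial compound dilutions in DMEM/2% FCS added to duplicate wells for 24 h.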

The target in experiment [4] is T1, DNA helicase/primase complex protein (Herpes simplex virus (type 1 / strain 17)). As to the kind of experiment: Inhibition against DNA-Dependent ATPase activity of HSV-1 helicase-primase in HSV-1-infected CV-1 cells. It is filed as cell-based. The arrangement: concentration or dose not given beside the values. The conditions noted are these: concentration not given here. Put shortly: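 Three-subunit helicase-primase purified from HSV1-infected CV-1 cells, 15 units. DNA-dependent NTPase run with 1 mM ATP and 2 μg activated DNA, compounds in 5% DMSO, 20 min at 34 °C. Orthophosphate read with acidic molybdate-malachite green at 650 nm. Done in duplicate, averaged over at least two independent experiments.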

Experiment [5] has as its target DNA replication helicase (Human herpesvirus 1, UniProt P10189). The experiment can be described thus: Inhibition against DNA-Dependent GTPase activity of two-subunit recombinant HSV-1 helicase-primase.
The target of experiment [6] is T1, DNA helicase/primase complex protein (Herpes simplex virus (type 1 / strain 17)). The description is as §1. The note with it: Human alphaherpesvirus 1.
For experiment [7], the target named is T2, DNA helicase/primase complex protein (Herpes simplex virus (type 1 / strain 17), UniProt P10236).
T2 sequence (P10236 whole entry): T1 sequence (whole entry)
The experiment can be described thus: (§2) Inhibition against Primase by coupled primase-DNA polymerase-I assay with the two subunit recombinant HSV-1 helicase primase. It is filed as functional, Human alphaherpesvirus 1. In a few lines:
(§3)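 Two-subunit baculovirus enzyme (1 unit) coupled to 1 unit E. coli Klenow. Buffer: 50 mM Tris·HCl pH 8.7, 3.5 mM MgCl2, 10% glycerol, 100 μg/mL BSA. Inhibitors in DMSO at 0.5% final, screened at 200 μg/mL. Run 60 min at 34 °C; EDTA quench; polymer isolated on G50 and counted. Duplicates.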

The target in experiment [8] is T2, DNA helicase/primase complex protein. The experiment is described as §2. The arrangement: species or system Human alphaherpesvirus 1. In a few lines: as §3

Sequence of DNA replication helicase (P10189 whole entry, looked up): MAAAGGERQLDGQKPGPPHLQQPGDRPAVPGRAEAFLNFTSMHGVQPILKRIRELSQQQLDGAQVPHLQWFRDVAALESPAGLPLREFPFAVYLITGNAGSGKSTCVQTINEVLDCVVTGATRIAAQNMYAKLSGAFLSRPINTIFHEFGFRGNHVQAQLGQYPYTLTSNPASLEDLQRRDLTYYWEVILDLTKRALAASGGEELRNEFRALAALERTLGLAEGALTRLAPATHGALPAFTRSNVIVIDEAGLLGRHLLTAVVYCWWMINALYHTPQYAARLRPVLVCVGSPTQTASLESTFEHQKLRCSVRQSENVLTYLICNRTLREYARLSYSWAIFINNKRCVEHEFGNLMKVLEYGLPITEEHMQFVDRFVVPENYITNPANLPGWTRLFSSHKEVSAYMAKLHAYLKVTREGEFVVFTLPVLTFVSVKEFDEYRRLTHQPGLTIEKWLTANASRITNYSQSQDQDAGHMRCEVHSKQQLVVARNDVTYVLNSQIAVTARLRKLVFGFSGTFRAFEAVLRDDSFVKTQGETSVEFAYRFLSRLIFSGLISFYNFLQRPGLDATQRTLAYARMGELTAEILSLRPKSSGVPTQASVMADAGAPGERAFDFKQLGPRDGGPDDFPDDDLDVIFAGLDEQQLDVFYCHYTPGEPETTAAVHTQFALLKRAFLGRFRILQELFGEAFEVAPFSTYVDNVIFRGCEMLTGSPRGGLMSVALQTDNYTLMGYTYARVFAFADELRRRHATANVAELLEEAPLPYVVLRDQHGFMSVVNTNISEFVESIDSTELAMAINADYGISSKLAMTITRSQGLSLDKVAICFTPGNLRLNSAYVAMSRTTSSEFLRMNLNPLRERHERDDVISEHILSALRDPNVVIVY

As for `Oc1[nH]c(Nc2cc(Cl)cc(Cl)c2)nc2ncnc1-2`, the IC50 in experiment [1] and in experiment [3] was more than 200 µM each time. Further, the inhibition (as a rule, the relative decrease from the control value, in per cent) in experiment [2] was 94%; in experiment [4] it was 70%.

In the case of `Oc1cc(Nc2ccc(Cl)c(Cl)c2)nc(O)n1`, in experiment [5], the IC50 (in general, the concentration needed to halve the response being measured) was more than 2000 µM. For the same molecule, the inhibition in experiment [6] was found to be 30%.

With `Nc1nc(Nc2cc(Cl)cc(Cl)c2)cc(=O)[nH]1`, the half-inhibitory concentration (IC50) in experiment [5] was determined as 770 µM.

Regarding `Nc1nc(Nc2cc(Cl)cc(Cl)c2)nc2c1ncn2COCCO`, the IC50 in experiment [1] stood at 2.5 µM; in experiment [3], 12.9 µM.

As for `Oc1[nH]c(Nc2ccc3c(c2)CCC3)nc2ncnc1-2`, the inhibition in experiment [4] came to 0%.

`Nc1nc(Cl)cc(Nc2cc(Cl)cc(Cl)c2)n1`: the figures for the IC50 in experiment [1] and in experiment [3] were 23 µM and 45 µM, respectively. In experiment [6], this molecule gave an inhibition of 92%.

In the case of `Nc1nc(Nc2cc(Cl)cc(Cl)c2)nc2c1ncn2COC(CO)CO`, the IC50 is 5.5 µM in experiment [1] and 61.6 µM in experiment [3].

Take `Nc1nc(Nc2cc(Cl)cc(Cl)c2)nc2c1ncn2[C@H]1C[C@H](O)[C@@H](CO)O1`: the figures for the IC50 in experiment [1] and in experiment [3] were 0.4 µM and 49 µM, respectively.

Regarding `Nc1nc(Nc2cc(Cl)cc(Cl)c2)nc2nc[nH]c12`, the IC50 in experiment [5] was 920 µM.

`Oc1[nH]c(Nc2ccccc2)nc2ncnc1-2` displayed an inhibition in experiment [4] of 0%.

Molecule `O=c1[nH]c(Nc2cccc(C(F)(F)F)c2)nc2[nH]cnc12` showed an inhibition in experiment [4] of 13%.

With `Oc1[nH]c(Nc2ccc(Cl)c(Cl)c2)nc2ncnc1-2`, the half-maximal inhibitory concentration (IC50) was 250 µM in experiment [1], 59 µM in experiment [7], more than 200 µM in experiment [3] and 880 µM in experiment [5]. In addition, the inhibition stood at 89% in experiment [2] and 98% in experiment [4].

For `Cc1ccc(Nc2nc(O)c3[nH]cnc3n2)cc1`, the inhibition in experiment [4] worked out at 0%.

As to `Nc1[nH]c(Nc2ccc(Cl)c(Cl)c2)nc2ncnc1-2`, the IC50 was 15 µM in experiment [1], 75 µM in experiment [3] and 850 µM in experiment [5]. Also, in experiment [6], the inhibition amounted to 94%.

On to `Oc1[nH]c(Nc2ccc(Br)cc2)nc2ncnc1-2`, for which the inhibition in experiment [4] stood at 40%.

`CCc1cccc(Nc2nc(O)c3[nH]cnc3n2)c1`: the inhibition in experiment [4] worked out at 42%.

With `OCCOCn1cnc2c(Cl)nc(Nc3cc(Cl)cc(Cl)c3)nc21`, the concentration for half-maximal inhibition (IC50) is 7.4 µM in experiment [1] and 5 µM in experiment [3].

Take `Nc1[nH]c(Nc2cc(Cl)cc(Cl)c2)nc2ncnc1-2`: the results for the IC50 in experiment [1] and in experiment [3] were 21 µM and 69 µM, respectively. The molecule also displayed an inhibition in experiment [6] of 93%.

With `Nc1nc(O)cc(Nc2ccc(Cl)c(Cl)c2)n1`, in experiment [5], the IC50 is 850 µM. For the same molecule, the inhibition in experiment [6] turned out to be 44%.

For the molecule `Oc1cc(Nc2cc(Cl)cc(Cl)c2)nc(O)n1`, the IC50 in experiment [5] is more than 2000 µM. Besides, the inhibition in experiment [6] was determined as 46%.

As to `OC[C@H]1O[C@@H](n2cnc3c(Cl)nc(Nc4cc(Cl)cc(Cl)c4)nc32)C[C@@H]1O`, the IC50 in experiment [1] came to 2.7 µM; in experiment [3] it was 23 µM.

As for `O=c1[nH]c(Nc2cc(Cl)cc(Cl)c2)nc2c1ncn2[C@H]1C[C@H](O)[C@@H](CO)O1`, the figures for the IC50 in experiment [1] and in experiment [3] were 32 µM and 190 µM, respectively.

In experiment [4], `Oc1ccc(Nc2nc(O)c3[nH]cnc3n2)cc1` yielded an inhibition of 17%.

The molecule `Oc1[nH]c(Nc2ccc(F)c(Cl)c2)nc2ncnc1-2` gave an inhibition in experiment [4] of 96%.

With `O=c1[nH]c(Nc2cc(Cl)cc(Cl)c2)nc2c1ncn2COCCO`, the concentration for half-maximal inhibition (IC50) in experiment [1] worked out at 23.4 µM; in experiment [3] it was 14.4 µM.

In the case of `O=c1[nH]c(Nc2cc(Cl)cc(Cl)c2)nc2nc[nH]c12`, in experiment [5], the IC50 stood at 910 µM.

On to `Oc1[nH]c(Nc2ccc(F)cc2)nc2ncnc1-2`, for which the inhibition in experiment [4] was 5%.

With `Nc1nc2c(ncn2COCCO)c(=O)[nH]1` [ACYCLOVIR], the IC50 was more than 200 µM in experiment [1] and 1.9 µM in experiment [3].

`Nc1nc(O)cc(Nc2cc(Cl)cc(Cl)c2)n1`: in experiment [6], the inhibition was determined as 34%.

The molecule `Oc1[nH]c(Nc2ccc(F)c(F)c2)nc2ncnc1-2` registered an inhibition in experiment [4] of 73%.

On to `O=c1[nH]c(Nc2cc(Cl)cc(Cl)c2)nc2c1ncn2COC(CO)CO`, for which the IC50 stood at 22.9 µM in experiment [1] and 91 µM in experiment [3].

Consider `Oc1[nH]c(Nc2cccc(Cl)c2)nc2ncnc1-2`, for which, in experiment [4], the inhibition is 60%.

Take `Nc1nc(Cl)cc(Nc2ccc(Cl)c(Cl)c2)n1`: the IC50 in experiment [8] is 8.7 µM; in experiment [1], 25 µM; in experiment [3], 62 µM. The inhibition in experiment [6] was 98%.
